Reference: ChEMBL document CHEMBL3745670, “Synthesis and biological evaluation of novel lipoamino acid derivatives” (Bioorg Med Chem Lett, 2016)
Converted amounts (≈) assume the structure as drawn.

Experiments:
[1] = test system: Candida albicans; assay: Antifungal activity against Candida albicans MTCC 3017 after 24 hrs by well diffusion assay; assay type: functional; conditions: MTCC 3017, 24 h
Procedure, shortened: (§1)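 Well diffusion screen against Candida and related fungal strains. Read-out is MIC in µg/mL, with miconazole as the reference drug.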

[2] = test system: Candida albicans; assay: Antifungal activity against Candida albicans MTCC 227 after 24 hrs by well diffusion assay; assay type: functional; conditions: MTCC 227, 24 h; procedure, shortened: as §1
[3] = test system: Pichia sporocuriosa; assay: Antifungal activity against Issatchenkia hanoiensis MTCC 4755 after 24 hrs by well diffusion assay; assay type: functional; conditions: MTCC 4755, 24 h; procedure, shortened: as §1
[4] = test system: MDA-MB-231; assay: Cytotoxicity against human MDA-MB-231 cells by MTT assay; assay type: functional, cell-based
[5] = test system: Pseudomonas aeruginosa; assay: Antibacterial activity against Pseudomonas aeruginosa MTCC 2453 after 24 hrs by well diffusion assay; assay type: functional; conditions: MTCC 2453, 24 h
[6] = test system: Candida albicans; assay: Antifungal activity against Candida albicans MTCC 183 after 24 hrs by well diffusion assay; assay type: functional; conditions: MTCC 183, 24 h; procedure, shortened: as §1
[7] = test system: Candida albicans; assay: Antifungal activity against Candida albicans MTCC 854 after 24 hrs by well diffusion assay; assay type: functional; conditions: MTCC 854, 24 h; procedure, shortened: as §1
[8] = test system: Candida parapsilosis; assay: Antifungal activity against Candida parapsilosis MTCC 1744 after 24 hrs by well diffusion assay; assay type: functional; conditions: Lodderomyces parapsilosis, MTCC 1744, 24 h; procedure, shortened: as §1
[9] = test system: Candida parapsilosis; assay: Inhibition of ergosterol biosynthesis in Candida parapsilosis MTCC 1744 assessed as mean ergosterol content at 2 ug/ml after 20 hrs by spectrophotometric analysis (Rvb=1.62 +/- 0.08 ug/ml); assay type: functional
[10] = test system: Staphylococcus aureus; assay: Bactericidal activity against Staphylococcus aureus MLS-16 MTCC 2940 after 24 hrs; assay type: functional; conditions: MLS-16 MTCC 2940, 24 h
Procedure, shortened: (§2)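 Minimum bactericidal concentration was determined on four Gram-positive strains, for the compounds active in the preliminary antibacterial screen.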

[11] = test system: Micrococcus luteus; assay: Antibacterial activity against Micrococcus luteus MTCC 2470 after 24 hrs by well diffusion assay; assay type: functional; conditions: MTCC 2470, 24 h
[12] = test system: Bacillus subtilis; assay: Antibiofilm activity against Bacillus subtilis MTCC 121 after 24 hrs by well diffusion assay by crystal violet staining based method; assay type: functional, organism-based; conditions: MTCC 121, 24 h
Procedure, shortened: (§3)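 Biofilm inhibition was tested on the four Gram-positive strains, using crystal violet staining.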

[13] = test system: Candida albicans; assay: Antifungal activity against Candida albicans MTCC 7315 after 24 hrs by well diffusion assay; assay type: functional; conditions: MTCC 7315, 24 h; procedure, shortened: as §1
[14] = test system: Bacillus subtilis; assay: Antibacterial activity against Bacillus subtilis MTCC 121 after 24 hrs by well diffusion assay; assay type: functional; conditions: MTCC 121, 24 h
[15] = test system: HepG2; assay: Cytotoxicity against human HepG2 cells by MTT assay; assay type: functional, cell-based
[16] = test system: Micrococcus luteus; assay: Antibiofilm activity against Micrococcus luteus MTCC 2470 after 24 hrs by crystal violet staining based method; assay type: functional, organism-based; conditions: MTCC 2470, 24 h; procedure, shortened: as §3
[17] = Cytotoxicity against human SKOV3 cells by MTT assay; assay type: functional, cell-based; conditions: SK-OV-3
[18] = test system: Staphylococcus aureus; assay: Antibacterial activity against Staphylococcus aureus MTCC 96 after 24 hrs by well diffusion assay; assay type: functional; conditions: MTCC 96, 24 h
[19] = test system: Candida albicans; assay: Antifungal activity against Candida albicans MTCC 4748 after 24 hrs by well diffusion assay; assay type: functional; conditions: MTCC 4748, 24 h; procedure, shortened: as §1
[20] = test system: Staphylococcus aureus; assay: Antibiofilm activity against Staphylococcus aureus MLS-16 MTCC 2940 after 24 hrs by crystal violet staining based method; assay type: functional, organism-based; conditions: MLS-16 MTCC 2940, 24 h; procedure, shortened: as §3
[21] = Cytotoxicity against human DU145 cells by MTT assay; assay type: functional, cell-based; conditions: DU-145
[22] = test system: Pichia kudriavzevii; assay: Antifungal activity against Pichia kudriavzevii MTCC 3020 after 24 hrs by well diffusion assay; assay type: functional; conditions: MTCC 3020, 24 h; procedure, shortened: as §1
[23] = test system: [Candida] aaseri; assay: Antifungal activity against Candida aaseri MTCC 1962 after 24 hrs by well diffusion assay; assay type: functional; conditions: Yamadazyma aaseri, MTCC 1962, 24 h; procedure, shortened: as §1
[24] = test system: Candida albicans; assay: Antifungal activity against Candida albicans MTCC 3958 after 24 hrs by well diffusion assay; assay type: functional; conditions: MTCC 3958, 24 h; procedure, shortened: as §1
[25] = test system: Raoultella planticola; assay: Antibacterial activity against Klebsiella planticola MTCC 530 after 24 hrs by well diffusion assay; assay type: functional; conditions: MTCC 530, 24 h
[26] = test system: Candida parapsilosis; assay: Inhibition of ergosterol biosynthesis in Candida parapsilosis MTCC 1744 assessed as mean ergosterol content at 4 ug/ml after 20 hrs by spectrophotometric analysis (Rvb=1.62 +/- 0.08 ug/ml); assay type: functional
[27] = test system: Staphylococcus aureus; assay: Bactericidal activity against Staphylococcus aureus MTCC 96 after 24 hrs; assay type: functional; conditions: MTCC 96, 24 h; procedure, shortened: as §2
[28] = test system: Staphylococcus aureus; assay: Antibiofilm activity against Staphylococcus aureus MTCC 96 after 24 hrs by crystal violet staining based method; assay type: functional, organism-based; conditions: MTCC 96, 24 h; procedure, shortened: as §3
[29] = test system: Candida albicans; assay: Antifungal activity against Candida albicans MTCC 1637 after 24 hrs by well diffusion assay; assay type: functional; conditions: MTCC 1637, 24 h; procedure, shortened: as §1
[30] = test system: Staphylococcus aureus; assay: Antibacterial activity against Staphylococcus aureus MLS-16 MTCC 2940 after 24 hrs by well diffusion assay; assay type: functional; conditions: MLS-16 MTCC 2940, 24 h
[31] = test system: Candida albicans; assay: Antifungal activity against Candida albicans MTCC 3018 after 24 hrs by well diffusion assay; assay type: functional; conditions: MTCC 3018, 24 h; procedure, shortened: as §1
[32] = test system: Nakaseomyces glabratus; assay: Antifungal activity against Candida glabrata MTCC 3019 after 24 hrs by well diffusion assay; assay type: functional; conditions: MTCC 3019, 24 h; procedure, shortened: as §1
[33] = test system: Micrococcus luteus; assay: Bactericidal activity against Micrococcus luteus MTCC 2470 after 24 hrs; assay type: functional; conditions: MTCC 2470, 24 h; procedure, shortened: as §2
[34] = test system: Bacillus subtilis; assay: Bactericidal activity against Bacillus subtilis MTCC 121 after 24 hrs by well diffusion assay; assay type: functional; conditions: MTCC 121, 24 h; procedure, shortened: as §2
[35] = test system: Candida parapsilosis; assay: Inhibition of ergosterol biosynthesis in Candida parapsilosis MTCC 1744 assessed as mean ergosterol content at 8 ug/ml after 20 hrs by spectrophotometric analysis (Rvb=1.62 +/- 0.08 ug/ml); assay type: functional
[36] = test system: Candida parapsilosis; assay: Inhibition of ergosterol biosynthesis in Candida parapsilosis MTCC 1744 assessed as mean ergosterol content at 16 ug/ml after 20 hrs by spectrophotometric analysis (Rvb=1.62 +/- 0.08 ug/ml); assay type: functional
[37] = test system: Escherichia coli; assay: Antibacterial activity against Escherichia coli MTCC 739 after 24 hrs by well diffusion assay; assay type: functional; conditions: MTCC 739, 24 h

In the case of CCCCCCCCC(CCCCCCCCC(=O)OC)SCC(=O)N[C@@H](C)C(=O)OC (stereo not given in full), the MIC [1] is reported as 7.8 µg/mL (≈ 16.5 µM), the MFC [2] is reported as 31.2 µg/mL (≈ 65.9 µM) and the MIC [2] is reported as 15.6 µg/mL (≈ 32.9 µM). It also gave an MFC [3] of 31.2 µg/mL (≈ 65.9 µM), an MIC [3] of 15.6 µg/mL (≈ 32.9 µM) and an IC50 [4] of 98.7 µM. It also gave an MIC [5] of over 125 µg/mL, an MFC [6] of 15.6 µg/mL (≈ 32.9 µM) and an MIC [6] of 7.8 µg/mL (≈ 16.5 µM). It also gave an MFC [7] of 62.5 µg/mL (≈ 132 µM), an MIC [7] of 31.2 µg/mL (≈ 65.9 µM) and an MFC [8] of 7.8 µg/mL (≈ 16.5 µM). The MIC [8] was 7.8 µg/mL (≈ 16.5 µM), the Activity [9] was 1.41 µg/mL and the MBC [10] was 15.6 µg/mL (≈ 32.9 µM). For the same molecule, the MIC [11] was 7.8 µg/mL (≈ 16.5 µM), the IC50 [12] was 2800 nM and the MFC [13] was 31.2 µg/mL (≈ 65.9 µM). The MIC [13] was 15.6 µg/mL (≈ 32.9 µM), the MIC [14] was 3.9 µg/mL (≈ 8.23 µM) and the IC50 [15] was 102 µM. It also gave an IC50 [16] of 4.1 µM, an IC50 [17] of 114 µM and an MIC [18] of 15.6 µg/mL (≈ 32.9 µM). The MFC [19] was 15.6 µg/mL (≈ 32.9 µM), the MIC [19] was 15.6 µg/mL (≈ 32.9 µM) and the IC50 [20] was 3.2 µM. It also gave an IC50 [21] of 154 µM, an MFC [22] of 15.6 µg/mL (≈ 32.9 µM) and an MIC [22] of 15.6 µg/mL (≈ 32.9 µM). It also gave an MFC [23] of 31.2 µg/mL (≈ 65.9 µM), an MIC [23] of 15.6 µg/mL (≈ 32.9 µM) and an MFC [24] of 15.6 µg/mL (≈ 32.9 µM). The MIC [24] was 7.8 µg/mL (≈ 16.5 µM), the MIC [25] was over 125 µg/mL and the Activity [26] was 0.63 µg/mL. The MBC [27] was 31.2 µg/mL (≈ 65.9 µM), the IC50 [28] was 9.3 µM and the MFC [29] was 31.2 µg/mL (≈ 65.9 µM). For the same molecule, the MIC [29] was 31.2 µg/mL (≈ 65.9 µM), the MIC [30] was 7.8 µg/mL (≈ 16.5 µM) and the MFC [31] was 31.2 µg/mL (≈ 65.9 µM). It also gave an MIC [31] of 15.6 µg/mL (≈ 32.9 µM), an MFC [32] of 31.2 µg/mL (≈ 65.9 µM) and an MIC [32] of 31.2 µg/mL (≈ 65.9 µM). It also gave an MBC [33] of 7.8 µg/mL (≈ 16.5 µM), an MBC [34] of 7.8 µg/mL (≈ 16.5 µM) and an Activity [35] of 0.38 µg/mL. For the same molecule, the Activity [36] was 0.11 µg/mL and the MIC [37] was over 125 µg/mL.
